Source: ChEMBL document CHEMBL3352511, “Pyrrole-3-carboxamides as potent and selective JAK2 inhibitors” (Bioorg Med Chem, 2014)
Converted amounts (≈) assume the structure as drawn.

Columns and labels:
[1] = molecular target: Tyrosine-protein kinase JAK2 (Homo sapiens, UniProt O60674)
[2] = Antiproliferative activity against human DERL7 cells after 72 hrs by Cell Titer-Glo assay; assay type: functional, cell-based; conditions: DERL7, 72 h
A2780 = test: Antiproliferative activity against human A2780 cells after 72 hrs by Cell Titer-Glo assay; assay type: functional, cell-based; conditions: A2780, 72 h
[3] = molecular target: Tyrosine-protein kinase JAK2 (Homo sapiens, UniProt O60674, V617F)
Chain of Tyrosine-protein kinase JAK2 (Homo sapiens, UniProt O60674, V617F) (O60674 whole entry V617F): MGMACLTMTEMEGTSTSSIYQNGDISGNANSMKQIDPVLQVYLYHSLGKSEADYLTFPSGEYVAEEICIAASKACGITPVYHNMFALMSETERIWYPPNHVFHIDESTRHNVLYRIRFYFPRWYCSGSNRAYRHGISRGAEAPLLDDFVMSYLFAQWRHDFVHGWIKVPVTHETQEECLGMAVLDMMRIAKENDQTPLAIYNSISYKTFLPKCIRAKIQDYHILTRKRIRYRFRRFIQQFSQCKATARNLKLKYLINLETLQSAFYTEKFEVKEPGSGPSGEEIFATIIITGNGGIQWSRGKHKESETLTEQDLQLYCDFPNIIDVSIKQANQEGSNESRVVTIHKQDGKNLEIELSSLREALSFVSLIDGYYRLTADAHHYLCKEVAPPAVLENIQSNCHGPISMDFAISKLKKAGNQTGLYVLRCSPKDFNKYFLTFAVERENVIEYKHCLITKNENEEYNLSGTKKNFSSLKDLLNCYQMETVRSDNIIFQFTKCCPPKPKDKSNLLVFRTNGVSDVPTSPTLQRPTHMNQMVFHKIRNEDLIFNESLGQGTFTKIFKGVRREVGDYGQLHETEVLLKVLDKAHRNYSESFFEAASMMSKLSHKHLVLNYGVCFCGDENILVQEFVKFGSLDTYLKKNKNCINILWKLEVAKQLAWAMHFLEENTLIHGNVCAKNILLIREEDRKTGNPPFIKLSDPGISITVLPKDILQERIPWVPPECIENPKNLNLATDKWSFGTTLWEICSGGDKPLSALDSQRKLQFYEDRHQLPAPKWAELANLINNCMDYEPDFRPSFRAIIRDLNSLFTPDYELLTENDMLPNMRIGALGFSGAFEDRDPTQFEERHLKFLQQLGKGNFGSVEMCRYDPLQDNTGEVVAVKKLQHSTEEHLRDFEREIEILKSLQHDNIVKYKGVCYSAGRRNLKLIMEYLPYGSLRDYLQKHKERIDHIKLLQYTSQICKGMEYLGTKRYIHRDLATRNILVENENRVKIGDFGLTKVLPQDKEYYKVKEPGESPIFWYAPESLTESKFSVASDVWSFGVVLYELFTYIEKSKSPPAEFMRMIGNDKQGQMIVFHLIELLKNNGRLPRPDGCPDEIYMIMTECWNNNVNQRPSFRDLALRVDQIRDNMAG

[4] = Solubility of the compound in buffer at pH7; assay type: physicochemical; conditions: pH 7
[5] = Cmax in Balb nu/nu mouse at 10 mg/kg, iv; assay type: ADME, organism-based; parameters: dose 10 mg/kg, route intravenous; conditions: in vivo
Procedure, shortened: (§1)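 Overnight-fasted male Nu/Nu mice, single intravenous dose in 10% Tween 80 in 5% dextrose, three mice. Saphenous vein blood taken at predose, 0.083, 0.5, 1, 6 and 24 h. Plasma obtained by centrifugation at 10,000g, 3 min, 4 °C, stored at -80 °C, then analysed by LC/MS/MS.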

[6] = (§2) AUC(infinity) in Balb nu/nu mouse at 10 mg/kg, iv; assay type: ADME, organism-based, Plasma; parameters: dose 10 mg/kg, route intravenous, time infinity; conditions: Balb nu/nu, plasma
Procedure, shortened: as §1

[7] = Clearance in Balb nu/nu mouse at 10 mg/kg, iv; assay type: ADME, organism-based; parameters: dose 10 mg/kg, route intravenous; conditions: in vivo
Procedure, shortened: as §1

[8] = Volume of distribution at steady state in Balb nu/nu mouse at 10 mg/kg, iv; assay type: ADME, organism-based; parameters: dose 10 mg/kg, route intravenous; conditions: in vivo, read-out: Vdss
Procedure, shortened: as §1

[9] = Half life in Balb nu/nu mouse at 10 mg/kg, iv; assay type: ADME, organism-based; parameters: dose 10 mg/kg, route intravenous; conditions: in vivo
Procedure, shortened: as §1

[10] = Cmax in Balb nu/nu mouse at 10 mg/kg, po; assay type: ADME, organism-based; parameters: dose 10 mg/kg, route oral; conditions: in vivo
Procedure, shortened: (§3)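 Overnight-fasted male Nu/Nu mice, single oral dose in 0.5% methocel, three mice. Saphenous vein blood taken at predose, 0.083, 0.5, 1, 6 and 24 h. Plasma obtained by centrifugation at 10,000g, 3 min, 4 °C, stored at -80 °C, then analysed by LC/MS/MS.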

[11] = AUC(infinity) in Balb nu/nu mouse at 10 mg/kg, po; assay type: ADME, organism-based; parameters: time infinity, dose 10 mg/kg, route oral; conditions: plasma
Procedure, shortened: as §3

[12] = Half life in Balb nu/nu mouse at 10 mg/kg, po; assay type: ADME, organism-based; parameters: dose 10 mg/kg, route oral; conditions: in vivo
Procedure, shortened: as §3

[13] = Oral bioavailability in Balb nu/nu mouse at 10 mg/kg; assay type: ADME, organism-based; conditions: in vivo
Procedure, shortened: as §3

Mus musculus = test: as §2; assay type: ADME, organism-based, Plasma; parameters: dose 10 mg/kg, route intravenous, time infinity; conditions: in vivo
Procedure, shortened: as §1

Chain of Tyrosine-protein kinase JAK2 (Homo sapiens, UniProt O60674) (O60674 whole entry): as the sequence (O60674 whole entry V617F) above, with F617V counted along it

## Cc1ccc(Cl)cc1-c1[nH]c(-c2ccnc(N)n2)cc1C(=O)NCCO
[1]
  IC50: 57 nM

## CNC(=O)c1cc(-c2ccnc(N)n2)[nH]c1-c1cc(Cl)ccc1C
[2]
  IC50: 2070 nM
A2780
  IC50: 980 nM
[1]
  IC50: 35 nM
[3]
  IC50: 480 nM

## Cc1ccc(Cl)cc1-c1[nH]c(-c2ccnc(N)n2)cc1C(=O)NC1CCN(C)CC1
[1]
  IC50: 46 nM
[3]
  IC50: > 3000 nM

## NC(=O)c1cc(-c2ccnc(N)n2)[nH]c1-c1ccccc1
[1]
  IC50: 3200 nM

## Cc1ccc(C(F)(F)F)cc1-c1[nH]c(-c2ccnc(N)n2)cc1C(N)=O
[2]
  IC50: 640 nM
A2780
  IC50: 440 nM
[1]
  IC50: 10 nM
[3]
  IC50: 760 nM

## NC(=O)c1cc(-c2ccnc(N)n2)[nH]c1-c1ccccc1Cl
[1]
  IC50: 615 nM

## Cc1ccc(Cl)cc1-c1[nH]c(-c2ccncn2)cc1C(N)=O
[1]
  IC50: 1240 nM

## Cc1ccc(Cl)cc1-c1[nH]c(-c2ccnc(N)n2)cc1C(=O)Nc1ccccc1
[1]
  IC50: 247 nM

## CCc1ccc(C(F)(F)F)cc1-c1[nH]c(-c2ccnc(N)n2)cc1C(N)=O
[2]
  IC50: 1470 nM
A2780
  IC50: 2210 nM
[4]
  solubility: 182 µM (≈ 68.3 µg/mL)
[5]
  Cmax: 38.9 µM
[6]
  AUC(0-inf): 20.7 µM·h
[7]
  clearance: 21.6 mL/min/kg
[8]
  Vd: 0.6 L/kg
[9]
  half-life: 60 min
[10]
  Cmax: 4.4 µM
[11]
  AUC(0-inf): 4.6 µM·h
[12]
  half-life: 108 min
[13]
  bioavailability: 24%
[3]
  IC50: 320 nM

## Cc1ccc(Cl)cc1-c1c(C(N)=O)cc(-c2ccnc(N)n2)n1C
[1]
  IC50: 66 nM

## NC(=O)c1cc(-c2ccnc(N)n2)[nH]c1-c1cc(Cl)ccc1C(F)(F)F
[1]
  IC50: 53 nM

## CCc1ccc(Cl)cc1-c1[nH]c(-c2ccnc(N)n2)cc1C(N)=O
[2]
  IC50: 880 nM
A2780
  IC50: 2000 nM
[4]
  solubility: 200 µM (≈ 68.4 µg/mL)
[5]
  Cmax: 4.5 µM
Mus musculus
  AUC: 2 µM·h
[8]
  Vd: 1.8 L/kg
[9]
  half-life: 12 min
[10]
  Cmax: 0.6 µM
[11]
  AUC(0-inf): 0.7 µM·h
[12]
  half-life: 48 min
[13]
  bioavailability: 17%

## Cc1ccc(Cl)cc1-c1[nH]c(-c2ccnc(N)n2)cc1C(=O)NCc1ccccc1
[1]
  IC50: 154 nM

## CNCCNC(=O)c1cc(-c2ccnc(N)n2)[nH]c1-c1cc(Cl)ccc1C
[1]
  IC50: 44 nM
[3]
  IC50: > 3000 nM

## Cc1ccc(Cl)cc1-c1c(C(N)=O)cc(-c2ccnc(Nc3ccc(N4CCN(C)CC4)cc3)n2)n1C
[1]
  IC50: 22 nM
[3]
  IC50: 250 nM

## Cc1ccc(Cl)cc1-c1[nH]c(-c2ccnc(N)n2)cc1C(N)=O
[2]
  IC50: 740 nM
A2780
  IC50: 380 nM

## NC(=O)c1cc(-c2ccnc(N)n2)[nH]c1-c1cccc(Cl)c1
[1]
  IC50: 617 nM

## NC(=O)c1cc(-c2ccnc(N)n2)[nH]c1-c1cc(C(F)(F)F)ccc1C(F)(F)F
[1]
  IC50: 21 nM
[3]
  IC50: 3070 nM

## NC(=O)c1cc(-c2ccnc(N)n2)[nH]c1-c1cc(Cl)ccc1Cl
[2]
  IC50: 1660 nM
A2780
  IC50: 2460 nM
[3]
  IC50: 700 nM

## NC(=O)c1cc(-c2ccnc(N)n2)[nH]c1-c1cc(OC(F)(F)F)ccc1Cl
[1]
  IC50: 24 nM
[3]
  IC50: 1100 nM

## CC(C)c1ccc(Cl)cc1-c1[nH]c(-c2ccnc(N)n2)cc1C(N)=O
[1]
  IC50: 150 nM

## Cc1ccc(Cl)cc1-c1[nH]c(-c2ccnc(Nc3ccc(N4CCN(C)CC4)cc3)n2)cc1C(N)=O
[1]
  IC50: 59 nM

## Cc1ccc(Cl)cc1-c1[nH]c(-c2ccnc(N)n2)cc1C(=O)NCC(C)C
[1]
  IC50: 384 nM

## Cc1ccccc1-c1[nH]c(-c2ccnc(N)n2)cc1C(N)=O
[1]
  IC50: 695 nM

## COc1ccc(CNc2nccc(-c3cc(C(N)=O)c(-c4cc(Cl)ccc4C)[nH]3)n2)cc1
[1]
  IC50: 394 nM

## Cc1ccc(Cl)cc1-c1[nH]c(-c2ccnc(N)n2)cc1C(=O)NCCF
[1]
  IC50: 114 nM

## Cc1ccc(Cl)cc1-c1[nH]c(-c2ccnc(N)n2)cc1C(=O)N(C)C
[1]
  IC50: 3060 nM

## CCNC(=O)c1cc(-c2ccnc(N)n2)[nH]c1-c1cc(Cl)ccc1C
[1]
  IC50: 109 nM

## COc1ccc(Cl)cc1-c1[nH]c(-c2ccnc(N)n2)cc1C(N)=O
[1]
  IC50: 308 nM
